Measurements from ChEMBL document CHEMBL1641580, “Identification of 3-phenylaminoquinolinium and 3-phenylaminopyridinium salts as new agents against opportunistic fungal pathogens” (Bioorg Med Chem, 2011).
Calls of active or inactive are those of the source. No cut-off for these calls is given here.

Experiments:
Candida albicans [1] = assay: Antifungal activity against Candida albicans ATCC 90028 by microscopy; assay type: functional
Summary of the method: (§1)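 Modified NCCLS microdilution. Samples in DMSO serially diluted in saline and tested in duplicate against inocula standardized to 0.5 McFarland. Broths: C. albicans SDB or RPMI 1640; C. neoformans SDB; A. fumigatus YM broth. Highest final concentration 20 µg/mL. MIC read visually as the lowest concentration with no detectable growth (for Alamar Blue wells, no blue-to-pink change).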

Candida albicans [2] = assay: Antifungal activity against Candida albicans ATCC 90028 assessed as inhibition of fungal growth by alamar blue assay; assay type: functional, organism-based
Summary of the method: (§2)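 Broth microdilution modified from NCCLS. DMSO stocks serially diluted in saline and plated in duplicate. Inoculum set by 0.5 McFarland standard. Media: C. albicans in SDB or RPMI 1640; C. neoformans in SDB; A. fumigatus in RPMI-1640 + 5% Alamar Blue. Highest final concentration 20 µg/mL. Plates read before and after incubation by fluorescence 544ex/590em (A. fumigatus) or OD 630 nm. IC50 from percent growth vs concentration.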

Aspergillus fumigatus [3] = assay: Antifungal activity against Aspergillus fumigatus ATCC 90906 by microscopy; assay type: functional; summary of the method: as §1
Aspergillus fumigatus [4] = assay: Fungicidal activity against Aspergillus fumigatus ATCC 90906; assay type: functional
Cryptococcus neoformans [5] = assay: Antifungal activity against Cryptococcus neoformans ATCC 90113 assessed as inhibition of fungal growth by alamar blue assay; assay type: functional, organism-based; summary of the method: as §2
Cryptococcus neoformans [6] = assay: Fungicidal activity against Cryptococcus neoformans ATCC 90113; assay type: functional
Cryptococcus neoformans [7] = assay: Antifungal activity against Cryptococcus neoformans ATCC 90113 by microscopy; assay type: functional
Summary of the method: as §1, with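 “McFarland.” for “McFarland. Broths: C. albicans SDB or RPMI 1640; C. neoformans SDB; A. fumigatus YM broth.”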

Aspergillus fumigatus [8] = assay: Antifungal activity against Aspergillus fumigatus ATCC 90906 assessed as inhibition of fungal growth by alamar blue assay; assay type: functional, organism-based; summary of the method: as §2
Candida albicans [9] = assay: Fungicidal activity against Candida albicans ATCC 90028; assay type: functional
Aspergillus fumigatus [10] = assay: Antifungal activity against Aspergillus fumigatus ATCC 90906 assessed as inhibition of fungal growth at 20 ug/mL by alamar blue assay; assay type: functional, organism-based; summary of the method: as §2
[11] = Cytotoxicity against african green monkey Vero cells after 48 hrs by neutral red assay; assay type: cell-based; settings: chlorocebus sabaeus, read-out: TC50
Summary of the method: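 Vero kidney fibroblasts seeded at 25,000 cells/well and grown 24 h, then exposed to samples up to 20 µg/ml for 48 h. Viable cells measured by neutral red assay. IC50 taken from growth-inhibition vs concentration curves. DMSO served as vehicle control.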

[12] = Aspergillus fumigatus, ATCC 90906, read-out: IC50

SMILES | MIC (Candida albicans [1]) [µg/mL] | IC50 (Candida albicans [2]) [µg/mL] | MIC (Aspergillus fumigatus [3]) [µg/mL] | MFC (Aspergillus fumigatus [4]) [µg/mL] | IC50 (Cryptococcus neoformans [5]) [µg/mL] | MFC (Cryptococcus neoformans [6]) [µg/mL] | MIC (Cryptococcus neoformans [7]) [µg/mL] | IC50 (Aspergillus fumigatus [8]; [12]) [µg/mL] | MFC (Candida albicans [9]) [µg/mL] | inhibition (Aspergillus fumigatus [10]) | CC50 at 48 h [11] [µg/mL] | IC50 (Aspergillus fumigatus [8])
C[n+]1cc(N(CCCCCC2CCCCC2)c2ccccc2Cl)cc2ccccc21.[I-] | 1.3 | 0.63 | 5 | 20 | 0.2 | 0.6 | 0.3 | 3.1 | 1.3 | – | – | –
COc1cccc(N(CCCCCC2CCCCC2)c2ccc[n+](C)c2)c1.[I-] | 20 | 8.9 | – | – | 3.6 | 5 | 5 | – | > 20 | inactive | > 10 | –
Clc1cccc(Nc2cc3ccccc3[n+](CCCCCC3CCCCC3)c2)c1.[I-] | 6.3 | 2 | 6.3 | > 20 | 2 | 50 | 3.1 | 3.5 | 13 | – | > 10 | –
Clc1ccc(Nc2cc3ccccc3[n+](CCCCCC3CCCCC3)c2)cc1.[I-] | > 20 | 2 | – | – | 1 | > 20 | 1.6 | – | – | – | > 10 | Not Active
Clc1ccc(Nc2cc3ccccc3[n+](CCCCCc3ccccc3)c2)cc1.[I-] | > 20 | 15 | > 20 | > 20 | 4 | 12.5 | 6.3 | 10 | > 20 | – | > 25 | –
CCc1ccc(N(CCCCCC2CCCCC2)c2ccc[n+](C)c2)cc1.[I-] | 2.5 | 1.3 | 5 | – | 0.4 | 5 | 0.6 | 2.7 | 5 | – | 10 | –
[I-].c1ccc(Nc2cc3ccccc3[n+](CCCCCC3CCCCC3)c2)cc1 | 10 | 3.5 | 2.5 | 10 | 1.5 | 10 | 2.5 | 1 | > 20 | – | – | –
C[n+]1cccc(N(CCCCCC2CCCCC2)c2ccc(C(F)(F)F)cc2)c1.[I-] | 2.5 | 1 | 2.5 | 5 | 1.5 | 5 | 2.5 | 1.5 | 10 | – | > 10 | –
C[n+]1c2ccc(Cl)cc2cc2[nH]c3ccccc3c21.[I-] | 5.5 | 0.5 | > 20 | > 20 | 2 | > 20 | 5 | 10 | > 20 | – | – | –
C[n+]1c2ccccc2cc2[nH]c3ccc(Br)cc3c21.[I-] | > 20 | 2.5 | 10 | – | 2.5 | – | 20 | – | – | – | 0.93 | –
C[n+]1c2ccccc2cc2[nH]c3cccc(Cl)c3c21.[I-] | – | > 20 | – | – | > 20 | – | – | > 20 | – | – | > 4.7 | –
C[n+]1cccc(N(CCCCCC2CCCCC2)c2ccccc2C#N)c1.[I-] | – | – | – | – | 6.6 | 20 | 10 | – | – | inactive | > 10 | –
C[n+]1c2ccc(Cl)cc2cc2c1c1ccccc1n2CCCCCC1CCCCC1.[I-] | 1.3 | 0.6 | 1.3 | > 20 | 0.9 | 10 | 2.5 | – | > 20 | – | 1.4 | –
C[n+]1cccc(N(CCCCCC2CCCCC2)c2cccc(Cl)c2)c1.[I-] | 5 | 3 | 20 | 20 | 0.7 | 1.3 | 1.3 | 12.4 | 10 | – | > 10 | –
C[n+]1cccc(N(CCCCCC2CCCCC2)c2ccccc2Cl)c1.[I-] | 5 | 2.8 | > 20 | > 20 | 2 | 2.5 | 2.5 | 18 | 5 | – | – | –
C[n+]1c2ccccc2cc2[nH]c3c(Cl)cccc3c21.[I-] | – | > 20 | – | – | > 20 | – | – | – | – | – | 3.2 | –

SMILES | MIC (Candida albicans [1]) [µg/mL] | IC50 (Candida albicans [2]) [µg/mL] | MIC (Aspergillus fumigatus [3]) [µg/mL] | MFC (Aspergillus fumigatus [4]) [µg/mL] | IC50 (Cryptococcus neoformans [5]) [µg/mL] | MFC (Cryptococcus neoformans [6]) [µg/mL] | MIC (Cryptococcus neoformans [7]) [µg/mL] | IC50 (Aspergillus fumigatus [8]; [12]) [µg/mL] | MFC (Candida albicans [9]) [µg/mL] | inhibition (Aspergillus fumigatus [10]) | CC50 at 48 h [11] [µg/mL] | IC50 (Aspergillus fumigatus [8])
C[n+]1c2ccccc2cc2[nH]c3ccc(Cl)cc3c21.[I-] | > 20 | 4.5 | – | – | 15 | – | > 20 | > 20 | – | – | 1.5 | –
CSc1ccc(N(CCCCCC2CCCCC2)c2ccc[n+](C)c2)cc1.[I-] | 5 | 2 | 10 | 10 | 1.2 | 2.5 | 1.3 | 6.4 | 10 | – | > 10 | –
Cc1ccc(N(CCCCCC2CCCCC2)c2ccc[n+](C)c2)cc1.[I-] | 2.5 | 1.5 | 5 | 5 | 1.5 | 5 | 2.5 | 1.5 | 10 | – | > 10 | –
C[n+]1cccc(N(CCCCCC2CCCCC2)c2cccc(C(F)(F)F)c2)c1.[I-] | 5 | 3 | 2.5 | 10 | 1.5 | 5 | 2.5 | 1.5 | 20 | – | > 10 | –
Cc1ccccc1N(CCCCCC1CCCCC1)c1ccc[n+](C)c1.[I-] | 5 | 2.6 | > 20 | > 20 | 1.5 | 2.5 | 2.5 | 19 | 5 | – | – | –
C[n+]1cccc(N(CCCCCC2CCCCC2)c2ccccc2C(F)(F)F)c1.[I-] | 5 | 2.6 | – | – | 2.3 | 5 | 5 | – | 5 | inactive | – | –
Cc1cccc(N(CCCCCC2CCCCC2)c2ccc[n+](C)c2)c1.[I-] | 5 | 3 | 10 | 20 | 1.4 | 2.5 | 2.5 | 8.7 | 10 | – | > 10 | –
C[n+]1cccc(N(CCCCCC2CCCCC2)c2ccc(Cl)cc2)c1.[I-] | 3.1 | 1.5 | 1.6 | – | 1 | – | 1.6 | 1 | – | – | > 10 | –
C[n+]1c2cc(Cl)ccc2cc2[nH]c3ccccc3c21.O=S(=O)([O-])C(F)(F)F | > 20 | 3 | – | – | 15 | – | > 20 | > 20 | – | – | 2.1 | –
C[n+]1c2cccc(Cl)c2cc2[nH]c3ccccc3c21.O=S(=O)([O-])C(F)(F)F | > 20 | 0.6 | – | – | 7 | – | > 20 | > 20 | – | – | 5 | –
COc1ccccc1N(CCCCCC1CCCCC1)c1ccc[n+](C)c1.[I-] | 10 | 5 | – | – | 3 | 5 | 5 | – | 10 | inactive | – | –
C[n+]1cc(N(CCCCCC2CCCCC2)c2ccc(Cl)cc2)cc2ccccc21.[I-] | 1.3 | 0.5 | 1.3 | 10 | 0.4 | 2.5 | 0.6 | 0.8 | 5 | – | 10 | –
C[n+]1c2cc(Cl)ccc2c(Cl)c2[nH]c3ccccc3c21.[I-] | 10 | 1 | – | – | 6 | > 20 | 10 | > 20 | > 20 | – | 10 | –
C[n+]1cc(N(CCCCCC2CCCCC2)c2cccc(Cl)c2)cc2ccccc21.[I-] | 2.5 | 0.9 | 2.5 | 10 | 0.9 | 5 | 1.3 | 1 | 10 | – | > 10 | –
C[n+]1cc(N(CCCCCC2CCCCC2)c2ccccc2)cc2ccccc21.[I-] | 2.5 | 1.2 | 10 | 10 | 0.2 | 0.6 | 0.3 | 4.6 | 2.5 | – | 9.8 | –
